Measurements taken from ChEMBL document CHEMBL5331128, “Alicyclic Ring Size Variation of 4-Phenyl-2-naphthoic Acid Derivatives as P2Y14 Receptor Antagonists” (J Med Chem, 2023).
pIC50, pKi: −log10 of the molar value. The source made the active and inactive calls.

How the values were obtained:
[1] = biological target: T1, P2Y purinoceptor 14 (Homo sapiens) (UniProt Q15391); assay: Displacement of fluorescent tracer 4-(4-(1-(4-(1-(6-(3-carboxylato-4-(3-iminio-3H-xanthen-9-yl)benzamido)hexyl)-4,5-dihydro-1H-pyrrol-3-yl)butyl)piperidin-1-ium-4-yl)phenyl)-7-(4-(trifluoromethyl)phenyl)-2-naphthoate from human P2Y14R stably expressed in CHO cells upto 100 uM by flow cytometry; assay type: cell-based
T1 sequence (whole entry): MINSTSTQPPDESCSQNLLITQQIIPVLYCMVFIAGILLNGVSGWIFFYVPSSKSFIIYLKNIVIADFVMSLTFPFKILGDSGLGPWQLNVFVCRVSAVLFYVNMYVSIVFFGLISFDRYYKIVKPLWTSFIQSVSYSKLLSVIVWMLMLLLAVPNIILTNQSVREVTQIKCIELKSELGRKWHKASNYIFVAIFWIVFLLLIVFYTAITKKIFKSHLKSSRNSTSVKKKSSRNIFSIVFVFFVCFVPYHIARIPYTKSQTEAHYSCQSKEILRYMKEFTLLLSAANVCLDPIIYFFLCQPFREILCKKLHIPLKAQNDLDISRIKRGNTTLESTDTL

[2] = biological target: T1, P2Y purinoceptor 14 (Homo sapiens); assay: Binding affinity to human P2Y14R stably expressed in CHO cells at 2 to 20000 nM by flow cytometry; assay type: cell-based; conditions: dose 2-20000 nM
Outline: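 Whole CHO cells expressing hP2Y14R. Binding of an AlexaFluor-free JaneliaFluor 646 tracer conjugate was tested at final concentrations of 2, 100, 500 and 20,000 nM, under conditions similar to the AlexaFluor488 tracer assay (20 nM). Specific binding was read by flow cytometry.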

[3] = biological target: T2, P2Y purinoceptor 14 (Homo sapiens, UniProt Q15391); assay: (§1) Displacement of fluorescent tracer 4-(4-(1-(4-(1-(6-(3-carboxylato-4-(3-iminio-3H-xanthen-9-yl)benzamido)hexyl)-4,5-dihydro-1H-pyrrol-3-yl)butyl)piperidin-1-ium-4-yl)phenyl)-7-(4-(trifluoromethyl)phenyl)-2-naphthoate from human P2Y14R stably expressed in CHO cells by flow cytometry; assay type: cell-based
T2 sequence (Q15391 whole entry): T1 sequence (whole entry)
Outline: (§2)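 Whole-cell competitive binding: CHO cells expressing hP2Y14R (or HEK-293 cells expressing mP2Y14R) incubated with AlexaFluor488-labelled antagonist tracer at 20 nM.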

[4] = biological target: T2, P2Y purinoceptor 14; assay: as §1, with “cells assessed as inhibition constant” for “cells”; assay type: cell-based; outline: as §2
[5] = tested on: Mus musculus; assay: Antiallodynic activity in CCI surgery neuropathic pain Hsd:ICR mouse model assessed as reversal of mechano-allodynia by measuring paw withdrawal threshold at 10 micromol/kg,ip and measured at 3 hrs by von frey test; assay type: functional, organism-based; conditions: dose 10.0 µmol/kg
Outline: (§3)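 CCI neuropathic pain in adult male Hsd:ICR (CD-1) mice (20–30 g). Single i.p. injection on day 7 after sciatic nerve constriction, at peak pain. Vehicle 10% (Kolliphor HS 15:DMSO 5:95) in saline, 0.2 mL. Paw withdrawal threshold by von Frey filaments on ipsilateral and contralateral hindpaws. Mean ± SD; two-way ANOVA with Dunnett's test versus day 0 and day 7.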

[6] = biological target: T3, Alpha-1B adrenergic receptor (Homo sapiens, UniProt P35368); assay: Displacement of [3H]-Prazosin from human adrenergic alpha1B receptor assessed as inhibition constant by radioligand displacement assay
T3 sequence (P35368 whole entry): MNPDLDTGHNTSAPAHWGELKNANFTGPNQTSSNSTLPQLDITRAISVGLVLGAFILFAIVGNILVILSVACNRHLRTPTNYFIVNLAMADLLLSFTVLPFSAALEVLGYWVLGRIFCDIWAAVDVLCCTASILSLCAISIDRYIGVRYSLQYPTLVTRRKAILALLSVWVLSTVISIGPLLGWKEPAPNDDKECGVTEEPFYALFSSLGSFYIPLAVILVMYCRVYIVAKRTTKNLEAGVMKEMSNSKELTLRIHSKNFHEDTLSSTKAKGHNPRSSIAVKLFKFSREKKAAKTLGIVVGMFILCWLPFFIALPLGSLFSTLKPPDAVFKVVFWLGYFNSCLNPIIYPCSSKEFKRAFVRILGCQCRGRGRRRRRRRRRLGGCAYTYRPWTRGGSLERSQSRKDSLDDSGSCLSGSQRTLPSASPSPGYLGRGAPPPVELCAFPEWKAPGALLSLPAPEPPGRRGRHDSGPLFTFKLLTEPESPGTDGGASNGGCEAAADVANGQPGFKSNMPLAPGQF

[7] = tested on: Mus musculus; assay: Antiallodynic activity in CCI surgery neuropathic pain Hsd:ICR mouse model assessed as reversal of mechano-allodynia by measuring paw withdrawal threshold at 10 micromol/kg,ip and measured upto 5 days by von frey test; assay type: functional, organism-based; conditions: dose 10.0 µmol/kg, time <= 5.0 day; outline: as §3
[8] = Lipophilicity, log D of compound at pH 7.4 incubated for 20 hrs by HPLC analysis; assay type: physicochemical; conditions: buffer
[9] = biological target: 5-hydroxytryptamine receptor 1B (Homo sapiens, UniProt P28222); assay: Displacement of [3H]-5-CT from human 5-HT1B receptor assessed as inhibition constant by radioligand displacement assay
[10] = biological target: T4, P2Y purinoceptor 14 (Mus musculus, UniProt Q9ESG6); assay: Displacement of fluorescent tracer 4-(4-(1-(4-(1-(6-(3-carboxylato-4-(3-iminio-3H-xanthen-9-yl)benzamido)hexyl)-4,5-dihydro-1H-pyrrol-3-yl)butyl)piperidin-1-ium-4-yl)phenyl)-7-(4-(trifluoromethyl)phenyl)-2-naphthoate from mouse P2Y14R stably expressed in human HEK293 cells by flow cytometry; assay type: cell-based
T4 sequence (Q9ESG6 whole entry): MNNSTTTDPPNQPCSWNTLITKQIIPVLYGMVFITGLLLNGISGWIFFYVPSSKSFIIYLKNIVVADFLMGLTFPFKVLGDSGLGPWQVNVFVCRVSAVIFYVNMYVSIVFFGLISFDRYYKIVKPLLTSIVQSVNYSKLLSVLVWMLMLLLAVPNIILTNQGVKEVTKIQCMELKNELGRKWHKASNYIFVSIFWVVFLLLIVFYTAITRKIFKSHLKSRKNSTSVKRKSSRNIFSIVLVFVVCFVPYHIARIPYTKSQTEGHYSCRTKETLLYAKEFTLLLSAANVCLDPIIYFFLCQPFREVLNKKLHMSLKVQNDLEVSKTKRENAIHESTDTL
Outline: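 Whole-cell competitive binding: CHO cells expressing hP2Y14R (or HEK-293 cells expressing mP2Y14R) incubated with AlexaFluor488-labelled antagonist tracer at 20 nM. […] Ki derived by dividing IC50 by 1.72.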

[11] = biological target: T5, Alpha-2A adrenergic receptor (Homo sapiens, UniProt P08913); assay: Displacement of [3H]-Rauwolscine from human adrenergic alpha2A receptor assessed as inhibition constant by radioligand displacement assay
T5 sequence (P08913 whole entry): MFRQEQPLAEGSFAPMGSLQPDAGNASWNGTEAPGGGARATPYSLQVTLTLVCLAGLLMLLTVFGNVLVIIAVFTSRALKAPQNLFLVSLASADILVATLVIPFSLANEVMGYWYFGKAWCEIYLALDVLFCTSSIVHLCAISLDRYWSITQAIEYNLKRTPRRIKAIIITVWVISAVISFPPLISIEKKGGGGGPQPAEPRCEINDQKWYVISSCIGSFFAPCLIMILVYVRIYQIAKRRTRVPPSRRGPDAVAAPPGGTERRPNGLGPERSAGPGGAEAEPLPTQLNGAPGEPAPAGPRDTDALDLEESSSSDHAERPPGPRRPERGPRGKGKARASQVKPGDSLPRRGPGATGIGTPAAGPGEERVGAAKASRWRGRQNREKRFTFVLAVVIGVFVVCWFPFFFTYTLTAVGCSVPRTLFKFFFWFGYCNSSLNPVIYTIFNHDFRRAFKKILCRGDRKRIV

[12] = Selectivity ratio, ratio of IC50 for displacement of fluorescent tracer 4-(4-(1-(4-(1-(6-(3-carboxylato-4-(3-iminio-3H-xanthen-9-yl)benzamido)hexyl)-4,5-dihydro-1H-pyrrol-3-yl)butyl)piperidin-1-ium-4-yl)phenyl)-7-(4-(trifluoromethyl)phenyl)-2-naphthoate from mouse P2Y14R stably expressed in human HEK293 cells to IC50 for displacement of fluorescent tracer 4-(4-(1-(4-(1-(6-(3-carboxylato-4-(3-iminio-3H-xanthen-9-yl)benzamido)hexyl)-4,5-dihydro-1H-pyrrol-3-yl)butyl)piperidin-1-ium-4-yl)phenyl)-7-(4-(trifluoromethyl)phenyl)-2-naphthoate from human P2Y14R stably expressed in CHO cells; assay type: cell-based
[13] = tested on: Mus musculus; assay: Antiallodynic activity in CCI surgery neuropathic pain Hsd:ICR mouse model assessed as reversal of mechano-allodynia by measuring paw withdrawal threshold at 10 micromol/kg,po and measured upto 6 hrs by von frey test; assay type: functional, organism-based; conditions: dose 10.0 µmol/kg
Outline: (§4)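 CCI neuropathic pain in adult male CD-1 mice. Single oral gavage dose of 10 μmol/kg on day 7 post-surgery. Vehicle 5% DMSO + 10% (Kolliphor HS 15:DMSO 5:95) in 0.5% methylcellulose, 0.2 mL. Von Frey paw withdrawal threshold on both hindpaws. Mean ± SD; two-way ANOVA with Dunnett's test.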

[14] = Antagonist activity at chimpanzee P2Y14R stably expressed in human HEK cells assessed as inhibition of UDP-glucose induced Ca2+ signaling incubated for 20 mins by FLIPR analysis; assay type: cell-based; conditions: Pan troglodytes, HEK293, 20 min
[15] = Prodrug conversion in CD-1 mouse plasma assessed as Cmax of 4-(4-((1S,4S,5S)-2-azabicyclo[2.2.1]heptan-5-yl)phenyl)-7-(4-(trifluoromethyl)phenyl)-2-naphthoic acid at 10 mg/kg,sc and measured from 2 to 4 hrs by LC-MS/MS analysis; assay type: ADME, organism-based; parameters: time upper 4 hrs, time lower 2 hrs, dose 10 mg/kg, route sc; conditions: in vivo
Outline: (§5)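 Female CD1 mice given mono-ester prodrug subcutaneously at 10 mg/kg. Released parent acid followed in plasma (peak concentration, t1/2, AUCinf) and total amount excreted in urine.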

[16] = Stability in human plasma assessed as half life at 1 uM and measured at 120 mins by LC-MS/MS analysis; assay type: ADME, cell-free; conditions: 2 h, 1 µM
[17] = Prodrug conversion in CD-1 mouse plasma assessed as AUC (0 to infinity) of 4-(4-((1S,4S,5S)-2-azabicyclo[2.2.1]heptan-5-yl)phenyl)-7-(4-(trifluoromethyl)phenyl)-2-naphthoic acid at 10 mg/kg,sc and measured upto 24 hrs by LC-MS/MS analysis; assay type: ADME, organism-based; parameters: dose 10 mg/kg, time < 24 hrs, route sc; conditions: in vivo; outline: as §5
[18] = Stability in mouse plasma assessed as half life at 1 uM and measured at 120 mins by LC-MS/MS analysis; assay type: ADME, cell-free
[19] = tested on: Mus musculus; assay: Antiallodynic activity in CCI surgery neuropathic pain Hsd:ICR mouse model assessed as reversal of mechano-allodynia by measuring paw withdrawal threshold at 10 micromol/kg,po and measured at 1 hrs by von frey test; assay type: functional, organism-based; conditions: dose 10.0 µmol/kg; outline: as §4
[20] = Prodrug conversion in CD-1 mouse plasma assessed as half life of 4-(4-((1S,4S,5S)-2-azabicyclo[2.2.1]heptan-5-yl)phenyl)-7-(4-(trifluoromethyl)phenyl)-2-naphthoic acid at 10 mg/kg,sc and measured upto 24 hrs by LC-MS/MS analysis; assay type: ADME, organism-based; conditions: in vivo
Outline: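 Ester prodrug given subcutaneously at 10 mg/kg to female CD1 mice. Plasma levels of the released active acid followed over time, with half-life derived for the active drug.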

[21] = Prodrug conversion in CD-1 mouse assessed as 4-(4-((1S,4S,5S)-2-azabicyclo[2.2.1]heptan-5-yl)phenyl)-7-(4-(trifluoromethyl)phenyl)-2-naphthoic acid excretion in urine at 10 mg/kg,sc and measured upto 24 hrs by LC-MS/MS analysis; assay type: ADME, organism-based; conditions: in vivo; outline: as §5
[22] = biological target: Sigma intracellular receptor 2 (Homo sapiens, UniProt Q5BJF2); assay: Displacement of [3H]-DTG from human sigma 2 receptor assessed as inhibition constant by radioligand displacement assay
[23] = biological target: Histamine H1 receptor (Homo sapiens, UniProt P35367); assay: Displacement of [3H]-Pyrilamine from human histamine H1 receptor assessed as inhibition constant by radioligand displacement assay
[24] = biological target: Sigma non-opioid intracellular receptor 1 (Homo sapiens, UniProt Q99720); assay: Displacement of [3H]-Pentazocine from human sigma 1 receptor assessed as inhibition constant by radioligand displacement assay
[25] = biological target: Beta-3 adrenergic receptor (Homo sapiens, UniProt P13945); assay: Displacement of [125I]-Pindolol from human adrenergic beta3 receptor assessed as inhibition constant by radioligand displacement assay
Sequence of Beta-3 adrenergic receptor (P13945 whole entry): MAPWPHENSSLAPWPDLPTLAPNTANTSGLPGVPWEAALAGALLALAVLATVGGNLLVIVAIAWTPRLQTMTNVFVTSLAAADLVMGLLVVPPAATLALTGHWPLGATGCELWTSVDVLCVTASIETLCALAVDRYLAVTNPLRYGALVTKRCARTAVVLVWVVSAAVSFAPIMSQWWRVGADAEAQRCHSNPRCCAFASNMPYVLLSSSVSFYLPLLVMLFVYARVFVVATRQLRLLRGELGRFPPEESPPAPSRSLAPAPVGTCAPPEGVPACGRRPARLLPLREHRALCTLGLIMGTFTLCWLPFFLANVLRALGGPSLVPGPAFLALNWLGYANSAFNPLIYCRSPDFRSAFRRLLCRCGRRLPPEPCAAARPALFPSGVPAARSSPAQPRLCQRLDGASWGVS

Sequence of 5-hydroxytryptamine receptor 1B (P28222 whole entry): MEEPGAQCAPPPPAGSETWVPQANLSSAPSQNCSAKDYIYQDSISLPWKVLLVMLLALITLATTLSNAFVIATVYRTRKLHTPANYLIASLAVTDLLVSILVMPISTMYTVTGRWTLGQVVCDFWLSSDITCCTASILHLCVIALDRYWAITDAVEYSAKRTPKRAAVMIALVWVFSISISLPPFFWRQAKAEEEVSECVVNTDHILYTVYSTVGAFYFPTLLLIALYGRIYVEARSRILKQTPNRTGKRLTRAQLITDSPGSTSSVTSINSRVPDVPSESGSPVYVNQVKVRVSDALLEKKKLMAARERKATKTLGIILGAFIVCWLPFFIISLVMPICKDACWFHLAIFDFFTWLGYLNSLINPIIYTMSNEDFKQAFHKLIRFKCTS
Sequence of Sigma non-opioid intracellular receptor 1 (Q99720 whole entry): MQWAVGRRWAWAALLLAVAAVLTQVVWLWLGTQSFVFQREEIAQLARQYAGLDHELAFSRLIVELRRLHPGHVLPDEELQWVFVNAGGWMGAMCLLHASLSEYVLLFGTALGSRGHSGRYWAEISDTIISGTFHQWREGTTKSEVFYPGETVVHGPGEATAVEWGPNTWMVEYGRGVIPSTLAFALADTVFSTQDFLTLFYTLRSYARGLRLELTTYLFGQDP
Sequence of Sigma intracellular receptor 2 (Q5BJF2 whole entry): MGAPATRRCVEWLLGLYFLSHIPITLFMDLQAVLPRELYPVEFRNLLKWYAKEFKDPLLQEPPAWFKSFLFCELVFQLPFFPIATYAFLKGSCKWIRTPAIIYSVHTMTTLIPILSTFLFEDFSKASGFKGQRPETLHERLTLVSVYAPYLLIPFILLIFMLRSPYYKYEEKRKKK
Sequence of Histamine H1 receptor (P35367 whole entry): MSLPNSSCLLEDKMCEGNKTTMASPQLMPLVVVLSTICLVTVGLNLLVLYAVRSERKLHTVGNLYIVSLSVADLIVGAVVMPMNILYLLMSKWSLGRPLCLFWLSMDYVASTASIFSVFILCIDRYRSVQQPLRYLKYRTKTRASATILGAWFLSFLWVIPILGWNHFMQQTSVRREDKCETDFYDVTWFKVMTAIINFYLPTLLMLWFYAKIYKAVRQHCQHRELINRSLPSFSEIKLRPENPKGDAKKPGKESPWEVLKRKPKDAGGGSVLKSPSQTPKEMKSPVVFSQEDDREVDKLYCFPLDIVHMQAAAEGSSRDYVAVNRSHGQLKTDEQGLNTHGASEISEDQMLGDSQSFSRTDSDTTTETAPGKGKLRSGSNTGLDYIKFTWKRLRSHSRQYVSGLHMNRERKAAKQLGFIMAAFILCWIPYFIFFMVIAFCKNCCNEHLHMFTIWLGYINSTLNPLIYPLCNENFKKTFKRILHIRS

## O=C(Cc1ccc(C(F)(F)F)cc1)Nc1cccc(-c2nc3cc(Cl)ccc3o2)c1
[1]
  Activity: inactive

## C[Si]1(C)C2=CC(=[N+]3CCC3)C=CC2=C(c2cc(C(=O)NCCCCCCn3cc(CCCCN4CCC(c5ccc(-c6cc(C(=O)O)cc7cc(-c8ccc(C(F)(F)F)cc8)ccc67)cc5)CC4)nn3)ccc2C(=O)[O-])c2ccc(N3CCC3)cc21
[2]
  Activity: inactive
[3]
  pIC50: 4.59
[4]
  pKi: 5.03

## O=C(O)c1cc(-c2ccc(C3(O)C[C@H]4CNC[C@@H]4C3)cc2)c2ccc(-c3ccc(C(F)(F)F)cc3)cc2c1 (racemic)
[5]
  Activity: Active
[6]
  pKi: 5.19
[7]
  Activity: Active
[8]
  logD at 20 h: 1.1
[4]
  pKi: 8.26
[9]
  pKi: 5.27
[10]
  pIC50: 8.17
[11]
  pKi: 5.24
[12]
  Ratio IC50: 0.715
[13]
  Activity: Active

## O=C(O)c1cc(-c2ccc(C3(O)CCNCC3)cc2)c2ccc(-c3ccc(C(F)(F)F)cc3)cc2c1
[14]
  pIC50: 8.20

## CN(C)C(=O)COC(=O)c1cc(-c2ccc([C@H]3C[C@H]4C[C@@H]3CN4)cc2)c2ccc(-c3ccc(C(F)(F)F)cc3)cc2c1
[15]
  Cmax: 2000 ng/mL
[16]
  t1/2: > 12 h
[7]
  Activity: Active
[17]
  AUC: 15300 ng·h/mL
[18]
  half-life at 1 µM: 1.5 min
[19]
  Activity: Active
[20]
  t1/2: 2.63 h
[13]
  Activity: Active
[21]
  Drug excretion: 1550 ng

## O=C(O)c1cc(-c2ccc(C3CCCNCC3)cc2)c2ccc(-c3ccc(C(F)(F)F)cc3)cc2c1 (racemic)
[7]
  Activity: Active
[8]
  logD at 20 h: 2.1
[22]
  pKi: 5.55
[4]
  pKi: 8.25
[9]
  pKi: 5.35
[10]
  pIC50: 7.59
[23]
  pKi: 5.55
[24]
  pKi: 6.05
[25]
  pKi: 5.18
[12]
  Ratio IC50: 2.68
[13]
  Activity: Active
